Measurements: ChEMBL document CHEMBL5678798 (Clin Cancer Res, 2009)
The source made the active and inactive calls. No cut-off for these calls is given here.

Columns and labels:
[1] = molecular target: Insulin receptor (Mus musculus) (UniProt P15208); settings: CD-1, dose 30.0 mg/kg, route po, time 21.0 day
[2] = molecular target: Fibroblast growth factor receptor 2 (Homo sapiens) (UniProt P21802); assay: Inhibition of N-terminal, His6-tagged recombinant human FGFR2 (456 to 765 residues) expressed in baculovirus infected Sf21 cells at 0.3 uM by filter binding assay relative to control
[3] = In vivo inhibition of IGF1R in mouse NIH-3T3/LISN cells implanted in IGF1-stimulated nu/nu CD-1 mouse assessed as reduction in IGF1R phosphorylation at 30 mg/kg, po pretreated for 24 hrs followed by IGF1 stimulation and measured after 10 min […] relative to control; type: functional; settings: 24.17 h, time 1450 min
In short: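 Time course: tumor-bearing female nu/nu CD-1 mice, three per group, given a single oral 30 mg/kg dose or vehicle. IGF-I given 10 min before blood and tumor collection at each time point. Tumor phospho-IGF-IR/total IGF-IR measured by capture-plate europium phosphotyrosine assay and expressed as % of ligand-stimulated control.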

[4] = molecular target: Serine/threonine-protein kinase tousled-like 2 (Homo sapiens) (UniProt Q86UE8); assay: Inhibition of N-terminal 6His-tagged recombinant human TLK2 (388 to end residues) expressed in baculovirus infected Sf21 cells at 0.3 uM by filter binding assay relative to control
In short: (§1)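 Outsourced single-concentration screen in a commercial panel of 233 protein kinases, run as radiometric filter-binding activity assays. Test agent was tested at 0.3 or 3 µmol/L, as given in each line, from a 10 mmol/L DMSO stock. Activity is expressed as percent inhibition relative to control.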

[5] = molecular target: Protein kinase C iota type (Homo sapiens) (UniProt P41743); assay: Inhibition of N-terminal His6-tagged recombinant full-length human PKCiota expressed in Sf21 cells at 3 uM by filter binding assay relative to control
In short: as §1

[6] = molecular target: FKBP12A/mTOR (Homo sapiens) (UniProt P62942+P42345); assay: Inhibition of human mTOR/FKBP12 at 3 uM by filter binding assay relative to control; type: protein-complex assay
Sequence of FKBP12A/mTOR (Homo sapiens) (P62942 2-108 limits assumed, other chains not shown): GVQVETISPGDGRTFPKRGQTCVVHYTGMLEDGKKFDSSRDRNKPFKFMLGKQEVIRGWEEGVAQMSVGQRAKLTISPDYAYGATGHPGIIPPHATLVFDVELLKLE

[7] = Antiproliferative activity against human L-82 cells assessed as reduction in cell viability after 72 hrs by CellTiter-Glo assay; type: functional, cell-based; settings: L-82, 72 h
In short: (§2)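 Cells seeded in 96-well plates, left overnight at 37°C, then exposed to a range of test concentrations for 72 h. Viability read by CellTiter-Glo luminescence; IC50 from four-parameter curve fit. Lines kept at 37°C, 5% CO2, in recommended growth medium.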

[8] = molecular target: Insulin receptor (Mus musculus) (UniProt P15208); settings: CD-1, dose 10-60 mg/kg, route po, time 242.0 min
EJM = assay: Antiproliferative activity against human EJM cells assessed as reduction in cell viability after 72 hrs by CellTiter-Glo assay; type: functional, cell-based
In short: as §2

[9] = molecular target: Serine/threonine-protein kinase D1 (Homo sapiens) (UniProt Q15139); assay: Inhibition of N-terminal His6-tagged recombinant full-length human PKCmu expressed in Sf21 cells at 3 uM by filter binding assay relative to control
Sequence of Serine/threonine-protein kinase D1 (Homo sapiens) (Q15139 whole entry): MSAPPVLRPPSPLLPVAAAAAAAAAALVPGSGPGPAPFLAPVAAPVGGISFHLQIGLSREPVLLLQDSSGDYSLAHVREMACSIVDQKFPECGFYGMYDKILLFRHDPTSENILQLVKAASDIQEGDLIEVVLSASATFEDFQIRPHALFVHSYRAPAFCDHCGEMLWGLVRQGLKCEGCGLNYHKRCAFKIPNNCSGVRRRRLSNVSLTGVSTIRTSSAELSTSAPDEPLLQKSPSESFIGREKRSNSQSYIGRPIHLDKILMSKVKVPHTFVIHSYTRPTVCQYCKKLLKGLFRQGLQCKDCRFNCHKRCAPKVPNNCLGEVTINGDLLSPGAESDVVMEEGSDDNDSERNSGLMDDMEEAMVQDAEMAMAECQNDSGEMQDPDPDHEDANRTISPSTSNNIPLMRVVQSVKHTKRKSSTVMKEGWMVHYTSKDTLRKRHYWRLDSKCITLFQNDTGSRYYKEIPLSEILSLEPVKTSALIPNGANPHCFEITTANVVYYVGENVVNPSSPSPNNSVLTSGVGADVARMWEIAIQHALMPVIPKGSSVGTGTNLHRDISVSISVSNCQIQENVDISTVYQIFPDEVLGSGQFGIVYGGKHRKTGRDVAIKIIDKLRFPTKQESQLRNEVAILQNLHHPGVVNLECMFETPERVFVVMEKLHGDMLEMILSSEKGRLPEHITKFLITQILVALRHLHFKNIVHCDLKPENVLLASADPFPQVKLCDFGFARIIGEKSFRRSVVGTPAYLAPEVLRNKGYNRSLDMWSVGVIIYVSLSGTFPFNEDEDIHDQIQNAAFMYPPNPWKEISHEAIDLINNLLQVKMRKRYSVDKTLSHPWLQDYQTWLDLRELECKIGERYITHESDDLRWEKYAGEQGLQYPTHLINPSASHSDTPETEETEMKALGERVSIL
In short: as §1

[10] = Toxicity in nu/nu CD-1 mouse implanted with mouse NIH-3T3/LISN cells assessed as reduction in body weight at 30 mg/kg, po administered twice daily for 5 to 21 days relative to control; type: organism-based; set-up: scale not given: the % may be the effect or the level left; settings: in vivo, time 5-21 day
[11] = Inhibition of mouse YAK3
[12] = molecular target: Serine/threonine-protein kinase Nek3 (Homo sapiens) (UniProt P51956); assay: Inhibition of N-terminal 6His-tagged recombinant full length human NEK3 expressed in baculovirus infected Sf21 cells at 3 uM by filter binding assay relative to control
In short: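 KinaseProfiler panel of 233 kinases: radiometric filter-binding activity assays with compound at 0.3 or 3 µmol/L. Read-out is percent inhibition.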

KMS-12-BM = assay: Antiproliferative activity against human KMS-12-BM cells assessed as reduction in cell viability after 72 hrs by CellTiter-Glo assay; type: functional, cell-based
In short: as §2

[13] = molecular target: Serine/threonine-protein kinase TAO2 (Homo sapiens) (UniProt Q9UL54); assay: Inhibition of N-terminal 6His-tagged recombinant human TAO2 expressed in Sf21 cells at 3 uM by filter binding assay relative to control
In short: as §1

MCF7 = assay: Induction of cell cycle arrest in human MCF7 cells assessed as decrease in cells accumulation at G2/M phase at 0.03 to 10 uM incubated for 24 to 48 hrs by propidium iodide staining based flow cytometric analysis; type: functional; settings: dose 0.03-10 µM, time lower 24.0 hrs, time upper […]
In short: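 COLO 205, MCF-7 or NCI-H929 cells seeded in 96-well plates overnight at 37°C, then exposed to DMSO or increasing compound concentrations for 24 or 48 h. Fixed and stained with propidium iodide (Vindelov method), then analysed by flow cytometry for sub-G1, G1, S and G2-M fractions. Experiment repeated twice.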

[14] = molecular target: Tyrosine-protein kinase BTK (Homo sapiens, UniProt Q06187); assay: Inhibition of N-terminal His6-tagged recombinant full-length human BTK expressed in baculovirus infected Sf21 cells by filter binding assay
Sequence of Tyrosine-protein kinase BTK (Q06187 whole entry): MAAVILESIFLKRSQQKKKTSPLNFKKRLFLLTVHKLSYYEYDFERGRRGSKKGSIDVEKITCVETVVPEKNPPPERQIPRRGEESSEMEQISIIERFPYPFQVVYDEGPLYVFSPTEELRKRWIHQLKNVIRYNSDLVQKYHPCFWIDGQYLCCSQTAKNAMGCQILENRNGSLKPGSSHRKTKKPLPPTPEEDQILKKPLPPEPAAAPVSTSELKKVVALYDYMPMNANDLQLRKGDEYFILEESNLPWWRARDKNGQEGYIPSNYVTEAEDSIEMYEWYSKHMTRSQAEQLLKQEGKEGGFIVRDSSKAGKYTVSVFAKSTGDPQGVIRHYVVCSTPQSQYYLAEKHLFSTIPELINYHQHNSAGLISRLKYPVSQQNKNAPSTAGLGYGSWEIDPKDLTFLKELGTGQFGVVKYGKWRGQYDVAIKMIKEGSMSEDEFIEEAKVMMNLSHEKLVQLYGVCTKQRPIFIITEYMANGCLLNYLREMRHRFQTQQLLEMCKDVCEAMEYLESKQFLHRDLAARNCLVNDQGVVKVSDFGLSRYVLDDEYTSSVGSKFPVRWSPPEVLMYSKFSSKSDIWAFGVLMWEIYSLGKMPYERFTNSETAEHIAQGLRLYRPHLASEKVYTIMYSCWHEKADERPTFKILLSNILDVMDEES

[15] = molecular target: Receptor-type tyrosine-protein kinase FLT3 (Homo sapiens, UniProt P36888); assay: Inhibition of N-terminal GST tagged recombinant human Flt3 (564 to end residues) expressed in Sf21 cells by filter binding assay
NCI-H1299 = assay: Antiproliferative activity against human NCI-H1299 cells assessed as reduction in cell viability after 72 hrs by CellTiter-Glo assay; type: functional, cell-based; settings: NCI-H1299, 72 h
In short: as §2

[16] = molecular target: Activin receptor type-1B (Homo sapiens) (UniProt P36896); assay: Inhibition of N-terminal GST-tagged recombinant human ALK4 (150 to end residues) expressed in baculovirus infected Sf21 cells at 3 uM by filter binding assay relative to control
Sequence of Activin receptor type-1B (Homo sapiens) (P36896 whole entry): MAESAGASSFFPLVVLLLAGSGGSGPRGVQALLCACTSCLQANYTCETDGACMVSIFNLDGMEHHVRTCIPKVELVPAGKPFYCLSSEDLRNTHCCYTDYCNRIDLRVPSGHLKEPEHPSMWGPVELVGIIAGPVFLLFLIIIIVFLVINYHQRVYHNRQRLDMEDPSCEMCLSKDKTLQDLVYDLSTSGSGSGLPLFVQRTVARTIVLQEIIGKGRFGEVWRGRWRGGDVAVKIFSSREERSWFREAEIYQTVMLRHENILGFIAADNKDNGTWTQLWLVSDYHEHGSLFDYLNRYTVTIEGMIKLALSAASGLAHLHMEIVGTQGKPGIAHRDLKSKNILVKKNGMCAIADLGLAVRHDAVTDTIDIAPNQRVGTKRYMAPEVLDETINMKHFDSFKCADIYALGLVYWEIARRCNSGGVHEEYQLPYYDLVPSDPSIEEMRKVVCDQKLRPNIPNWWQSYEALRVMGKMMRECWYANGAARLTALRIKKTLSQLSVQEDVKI
In short: as §1

KARPAS-299 = assay: Antiproliferative activity against human KARPAS-299 cells assessed as reduction in cell viability after 72 hrs by CellTiter-Glo assay; type: functional, cell-based; settings: KARPAS-299, 72 h
In short: as §2

[17] = Antitumor activity against mouse NIH-3T3/LISN cells implanted in nu/nu CD-1 mouse assessed as reduction in tumor growth at 30 mg/kg, po administered twice daily for 21 days relative to control; type: functional; settings: 504 h, time 21 day, read-out: TGI
In short: (§3)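 Exponentially growing cells implanted s.c. in the right flank of 8–10-wk-old female athymic nu/nu CD-1 mice. At 150–200 mm3, block-randomized by tumor size into groups of eight. Oral dosing once or twice daily for 21 d; vehicle 20% sulfobutylether-β-cyclodextrin, pH 3.5. Calipers twice weekly; volume = length×width²/2. Growth inhibition = 100×[1 − treated growth/vehicle growth].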

Insulin receptor = Insulin receptor (Homo sapiens, UniProt P06213); assay: Inhibition of N-terminal His6-tagged recombinant human IR (1005 to 1310 residues) expressed in baculovirus infected Sf21 cells by filter binding assay
Sequence of Insulin receptor (P06213 28-758 limits assumed): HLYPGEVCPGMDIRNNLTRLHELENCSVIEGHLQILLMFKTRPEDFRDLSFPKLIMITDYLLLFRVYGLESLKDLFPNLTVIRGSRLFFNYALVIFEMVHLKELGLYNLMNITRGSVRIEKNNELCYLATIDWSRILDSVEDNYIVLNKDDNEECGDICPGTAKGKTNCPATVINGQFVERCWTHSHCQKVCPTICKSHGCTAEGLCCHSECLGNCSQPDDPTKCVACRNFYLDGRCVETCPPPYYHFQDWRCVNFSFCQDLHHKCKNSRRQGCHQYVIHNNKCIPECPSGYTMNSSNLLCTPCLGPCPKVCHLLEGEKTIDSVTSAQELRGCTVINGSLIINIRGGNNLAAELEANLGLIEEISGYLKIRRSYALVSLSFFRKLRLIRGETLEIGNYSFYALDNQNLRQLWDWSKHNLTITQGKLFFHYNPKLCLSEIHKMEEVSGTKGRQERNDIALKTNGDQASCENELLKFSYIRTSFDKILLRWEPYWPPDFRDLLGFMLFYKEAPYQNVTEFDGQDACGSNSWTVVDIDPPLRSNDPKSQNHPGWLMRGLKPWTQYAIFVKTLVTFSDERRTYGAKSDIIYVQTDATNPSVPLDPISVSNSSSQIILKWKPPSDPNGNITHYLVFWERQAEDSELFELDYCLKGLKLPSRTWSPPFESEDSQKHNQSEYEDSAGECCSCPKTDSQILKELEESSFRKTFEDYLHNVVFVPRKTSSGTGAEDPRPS
Sequence of Insulin receptor (P06213 763-1382 limits assumed): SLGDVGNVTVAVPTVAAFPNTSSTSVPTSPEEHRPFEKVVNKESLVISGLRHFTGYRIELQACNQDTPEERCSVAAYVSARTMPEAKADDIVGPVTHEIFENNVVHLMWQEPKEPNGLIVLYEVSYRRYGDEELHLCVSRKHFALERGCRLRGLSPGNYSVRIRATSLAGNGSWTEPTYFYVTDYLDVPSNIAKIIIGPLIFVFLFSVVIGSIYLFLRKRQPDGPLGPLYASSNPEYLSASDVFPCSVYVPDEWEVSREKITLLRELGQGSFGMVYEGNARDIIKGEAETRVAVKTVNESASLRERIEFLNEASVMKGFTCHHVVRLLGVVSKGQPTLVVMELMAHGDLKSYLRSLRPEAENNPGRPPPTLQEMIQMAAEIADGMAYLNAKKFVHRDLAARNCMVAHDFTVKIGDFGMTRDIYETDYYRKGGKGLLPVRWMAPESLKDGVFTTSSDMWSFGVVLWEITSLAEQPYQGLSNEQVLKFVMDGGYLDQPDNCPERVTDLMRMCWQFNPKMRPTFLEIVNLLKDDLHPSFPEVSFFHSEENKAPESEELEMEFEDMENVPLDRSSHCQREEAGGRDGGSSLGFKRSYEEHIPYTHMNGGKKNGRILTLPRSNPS

[18] = Antitumor activity against mouse NIH-3T3/LISN cells implanted in nu/nu CD-1 mouse assessed as reduction in tumor growth at 30 mg/kg, po for 21 days relative to control; type: functional; settings: 504 h, time 21 day, read-out: TGI
In short: as §3

Sequence of Insulin receptor (Mus musculus) (P15208 28-748 limits assumed): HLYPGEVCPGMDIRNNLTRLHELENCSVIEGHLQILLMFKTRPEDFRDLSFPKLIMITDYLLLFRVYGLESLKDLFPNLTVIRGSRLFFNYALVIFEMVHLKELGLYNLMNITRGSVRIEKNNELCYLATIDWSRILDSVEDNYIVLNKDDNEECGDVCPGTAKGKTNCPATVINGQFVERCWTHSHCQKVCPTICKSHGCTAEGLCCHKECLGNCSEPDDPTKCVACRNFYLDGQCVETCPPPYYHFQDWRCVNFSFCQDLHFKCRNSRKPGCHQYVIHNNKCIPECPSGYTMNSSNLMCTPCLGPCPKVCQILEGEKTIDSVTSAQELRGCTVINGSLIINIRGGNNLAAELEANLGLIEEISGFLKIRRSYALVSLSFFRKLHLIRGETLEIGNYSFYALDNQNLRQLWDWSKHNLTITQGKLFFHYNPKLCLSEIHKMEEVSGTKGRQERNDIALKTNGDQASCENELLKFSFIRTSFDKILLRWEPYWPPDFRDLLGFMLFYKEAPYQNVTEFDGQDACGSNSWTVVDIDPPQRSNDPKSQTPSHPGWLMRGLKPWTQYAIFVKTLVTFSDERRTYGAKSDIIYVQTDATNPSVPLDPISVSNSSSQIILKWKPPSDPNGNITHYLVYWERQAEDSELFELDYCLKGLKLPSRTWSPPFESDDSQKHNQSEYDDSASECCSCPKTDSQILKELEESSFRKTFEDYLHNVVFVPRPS
Sequence of Insulin receptor (Mus musculus) (P15208 753-1372 limits assumed): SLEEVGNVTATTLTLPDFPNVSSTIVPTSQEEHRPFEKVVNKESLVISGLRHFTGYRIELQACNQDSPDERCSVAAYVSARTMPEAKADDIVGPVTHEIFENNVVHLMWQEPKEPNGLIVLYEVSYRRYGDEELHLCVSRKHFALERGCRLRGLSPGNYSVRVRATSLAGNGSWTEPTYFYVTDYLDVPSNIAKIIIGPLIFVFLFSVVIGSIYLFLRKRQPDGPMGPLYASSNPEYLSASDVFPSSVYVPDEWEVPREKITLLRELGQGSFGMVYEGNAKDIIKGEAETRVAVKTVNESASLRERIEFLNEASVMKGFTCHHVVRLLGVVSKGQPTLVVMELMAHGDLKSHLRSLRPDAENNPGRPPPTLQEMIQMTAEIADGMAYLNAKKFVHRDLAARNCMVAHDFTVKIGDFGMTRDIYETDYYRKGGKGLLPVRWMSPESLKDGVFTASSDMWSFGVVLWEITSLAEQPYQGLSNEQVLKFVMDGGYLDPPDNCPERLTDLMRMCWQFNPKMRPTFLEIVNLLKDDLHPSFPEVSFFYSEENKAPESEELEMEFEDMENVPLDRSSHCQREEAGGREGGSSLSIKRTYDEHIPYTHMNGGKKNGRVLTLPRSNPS

In the case of `CCc1cc(Nc2nccc(-c3c(-c4ccc(OC)c(C(=O)Nc5c(F)cccc5F)c4)nc4ccccn34)n2)c(OC)cc1N1CCC(N2CCN(S(C)(=O)=O)CC2)CC1`, the inhibition [1] is reported as “inactive”, the inhibition [2] is reported as 21% and the inhibition in vivo at 30 mg/kg [3] is reported as 76%. For the same compound, the inhibition [4] was 0%, the inhibition [5] was 0% and the inhibition [6] was 4%. The IC50 [7] was over 30000 nM, the inhibition [8] was “inactive” and the IC50 (EJM) was over 30000 nM. For the same compound, the inhibition [9] was 1%, the Activity [10] was 11% and the IC50 [11] was over 10000 nM. For the same compound, the inhibition [12] was 16%, the IC50 (KMS-12-BM) was 113 nM and the inhibition [13] was 1%. The Activity (MCF7) was “Active”, the IC50 [14] was 357 nM and the IC50 [15] was 2850 nM. The IC50 (NCI-H1299) was over 20000 nM, the inhibition [16] was -10% and the IC50 (KARPAS-299) was over 30000 nM. For the same compound, the inhibition in vivo at 30 mg/kg [17] was 98%, the IC50 (Insulin receptor) was 74 nM and the inhibition in vivo at 30 mg/kg [18] was 56%.
